According to ChEMBL document CHEMBL1153193, “Microwave-assisted synthesis and structure-activity relationships of neuroactive pyrazolo[3,4-b]pyrrolo[3,4-d]pyridine derivatives” (Bioorg Med Chem Lett, 2010):

Test system: Mus musculus
Assay: Sedative activity in Swiss mouse assessed as reduction of locomotor activity at 10 umol/kg, ip after 40 mins
Type: organism-based
Settings: in vivo; call rule not given here
Procedure, shortened: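 Mice received a single screening dose intraperitoneally. Motor activity was counted over the 40 min after injection and expressed as movements per minute. An untreated control group and a midazolam reference group (2 mg/kg) were run alongside. Data are given as means ± SEM, and significance was tested against control.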

| SMILES | Activity |
| --- | --- |
| Cc1nn(C)c2ncc3c(c12)C(=O)N(c1ccc([N+](=O)[O-])cc1)C3=O | Not Active |
| Cc1nn(C)c2ncc3c(c12)C(=O)N(c1ccc(Cl)cc1)C3=O | Not Active |
| Cc1nn(C)c2ncc3c(c12)C(=O)N(c1ccccc1)C3=O | Not Active |
| Cc1ccc(N2C(=O)c3cnc4c(c(C)nn4-c4ccccc4)c3C2=O)cc1 | Not Active |
| Cc1nn(-c2ccccc2)c2ncc3c(c12)C(=O)N(c1ccccc1)C3=O | Not Active |
| COc1ccc(N2C(=O)c3cnc4c(c(C)nn4C)c3C2=O)cc1 | Not Active |
| Cc1nn(-c2ccccc2)c2ncc3c(c12)C(=O)N(c1ccc(C(=O)O)cc1)C3=O | Not Active |
| COc1ccc(N2C(=O)c3cnc4c(c(C)nn4-c4ccccc4)c3C2=O)cc1 | Active |
| Cc1nn(-c2ccccc2)c2ncc3c(c12)C(=O)N(c1ccc(Cl)cc1)C3=O | Not Active |
| Cc1nn(C)c2ncc3c(c12)C(=O)N(c1ccc(C(=O)O)cc1)C3=O | Not Active |
| Cc1nn(-c2ccccc2)c2ncc3c(c12)C(=O)N(c1ccc([N+](=O)[O-])cc1)C3=O | Active |
| Cc1ccc(N2C(=O)c3cnc4c(c(C)nn4C)c3C2=O)cc1 | Not Active |
